Converted amounts (≈) assume the structure as drawn.
Tests used:
[1] = biological target: T1, Melanin-concentrating hormone receptor 1 (Homo sapiens, UniProt Q99705); experiment: Displacement of [125I]MCH from human MCHR1 expressed in CHO cells after 1 hr by scintillation counting; format: cell-based
Outline: (§1)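 CHO cell membranes stably expressing human or rat MCHR1 incubated 1 h at room temperature with [125I]MCH(4−19) and compound at various concentrations. Filtration through GF/C glass filters, bound radioactivity counted by scintillation. IC50 from one experiment in duplicate.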

[2] = biological target: T2, 5-hydroxytryptamine receptor 2C (Homo sapiens, UniProt P28335); experiment: Displacement of [3H]mesulergine from human 5HT2C receptor expressed in CHO cells after 1 hr by scintillation counting; format: cell-based
T2 sequence (P28335 whole entry): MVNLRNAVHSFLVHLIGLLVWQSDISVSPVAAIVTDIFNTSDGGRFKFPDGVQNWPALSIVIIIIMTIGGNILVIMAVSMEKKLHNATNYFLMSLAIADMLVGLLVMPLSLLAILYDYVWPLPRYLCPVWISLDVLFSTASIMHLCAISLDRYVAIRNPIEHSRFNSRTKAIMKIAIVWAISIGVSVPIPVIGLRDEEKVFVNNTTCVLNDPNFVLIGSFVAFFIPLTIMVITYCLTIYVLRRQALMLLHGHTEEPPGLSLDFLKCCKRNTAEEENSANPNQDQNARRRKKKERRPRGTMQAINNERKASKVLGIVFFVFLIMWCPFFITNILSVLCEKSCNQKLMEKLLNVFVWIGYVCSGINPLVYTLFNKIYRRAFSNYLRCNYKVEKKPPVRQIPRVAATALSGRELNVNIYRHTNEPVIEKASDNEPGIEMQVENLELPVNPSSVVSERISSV
Outline: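 Membranes from CHO cells stably expressing human 5-HT2c incubated 1 h at room temperature with [3H]mesulergine and compound at various concentrations. Terminated by GF/C filtration, filter radioactivity counted by scintillation. IC50 from one experiment in duplicate.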

[3] = Solubility of the compound in JP2 solution at 10 mM; format: physicochemical
Outline: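 The 10 mM DMSO solution of compound was added to JP2 until opalescence appeared.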

[4] = biological target: T1, Melanin-concentrating hormone receptor 1; experiment: Antagonist activity at human MCHR1 expressed in CHO cells assessed as inhibition of MCH-induced [3H]arachidonic acid release […] by liquid scintillation counting; format: functional, cell-based; details: in the assay text read “45 mins” for “16 hrs”
Outline: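 Human MCHR1-CHO cells seeded at 50 000/well, cultured 1 day, then loaded with [3H]arachidonic acid (0.2 μCi/well) for 16 h. Washed with DMEM containing 20 mM HEPES pH 7.4 and 0.2% BSA. Compound preincubated 30 min at 37 °C, MCH added, 45 min incubation, medium radioactivity by liquid scintillation.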

Rattus norvegicus [5] = experiment: Antiobesity activity in high-fat diet fed Fischer 344 rat DIO model assessed as inhibition of food intake at 3 mg/kg, po after 6 hrs; format: functional; details: Fischer 344, 6 h
Outline: (§2)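 Male 52-week-old F344/Jcl rats on high-fat diet from 5 weeks of age, housed singly, grouped by overnight food intake and body weight. Oral dosing at 15:00 in 0.5% methylcellulose suspension, 2 mL/kg, against vehicle controls; six rats per group.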

[6] = Tmax in Fischer 344 rat brain at 1 mg/kg, po; format: ADME, organism-based; set-up: dose 1 mg/kg, route oral
Rattus norvegicus [7] = experiment: Antiobesity activity in po dosed high-fat diet fed Fischer 344 rat DIO model assessed as inhibition of food intake after 17 hrs; format: functional, organism-based; outline: as §2
Rattus norvegicus [8] = experiment: Antiobesity activity in high-fat diet fed Fischer 344 rat DIO model assessed as inhibition of food intake at 1 mg/kg, po after 6 hrs; format: functional; details: Fischer 344, 6 h
Outline: (§3)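 Male F344/Jcl rats, 52 weeks old, fed high-fat diet from 5 weeks of age, housed singly and acclimated to oral water dosing; grouped by overnight food intake and body weight. Single oral dose at 15:00 as 0.5% methylcellulose suspension, 2 mL/kg, six rats per group; vehicle controls. Cumulative food intake at 6 and 17 h; percent inhibition versus control, mean ± SD.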

[9] = Cmax in Fischer 344 rat at 1 mg/kg, po; format: ADME, organism-based; set-up: dose 1 mg/kg, route oral; details: in vivo
[10] = Total clearance in Fischer 344 rat at 0.3 mg/kg, iv; format: ADME, organism-based; set-up: dose 0.3 mg/kg, route intravenous; details: in vivo
[11] = Volume of distribution at the steady state in Fischer 344 rat at 0.3 mg/kg, iv; format: ADME, organism-based; set-up: dose 0.3 mg/kg, route intravenous; details: in vivo, read-out: Vdss
Rattus norvegicus [12] = experiment: Antiobesity activity in high-fat diet fed Fischer 344 rat DIO model assessed as inhibition of food intake at 3 mg/kg, po after 17 hrs; format: functional; details: Fischer 344, 17 h; outline: as §2
Mus musculus [13] = experiment: Antiobesity activity in MCHR1-deficient mouse assessed as inhibition of food intake at 10 mg/kg, po qd for 2 days; format: functional; details: 48 h
Outline: (§4)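 Male MCHR1-deficient mice and wild-type littermates, 34 weeks old, on high-fat diet from 5 weeks of age, housed singly. Grouped by food intake days −5 to −1 and day −1 body weight. Oral dosing at 16:00 on days 0 and 1 in 0.5% methylcellulose suspension, 10 mL/kg, against vehicle controls; six mice per group.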

Rattus norvegicus [14] = experiment: Antiobesity activity in high-fat diet fed Fischer 344 rat DIO model assessed as inhibition of food intake at 1 mg/kg, po after 17 hrs; format: functional; details: Fischer 344, 17 h; outline: as §3
Mus musculus [15] = experiment: Antiobesity activity in high-fat diet given wild type mouse assessed as inhibition of food intake at 3 mg/kg, po qd for 2 days; format: functional; details: 48 h; outline: as §4
[16] = Half life in Fischer 344 rat at 0.3 mg/kg, iv; format: ADME, organism-based; set-up: dose 0.3 mg/kg, route intravenous; details: in vivo
[17] = Bioavailability in Fischer 344 rat; format: ADME, organism-based; details: in vivo
Mus musculus [18] = experiment: Antiobesity activity in high-fat diet given wild type mouse assessed as inhibition of food intake at 10 mg/kg, po qd for 2 days; format: functional; details: 48 h; outline: as §4
[19] = AUC in Fischer 344 rat at 1 mg/kg, po; format: ADME, organism-based; set-up: dose 1 mg/kg, route oral; details: plasma
Rattus norvegicus [20] = experiment: Antiobesity activity in high-fat diet fed Fischer 344 rat DIO model assessed as inhibition of food intake at 10 mg/kg, po after 6 hrs; format: functional; details: Fischer 344, 6 h; outline: as §2
Mus musculus [21] = experiment: Antiobesity activity in MCHR1-deficient mouse assessed as inhibition of food intake at 3 mg/kg, po qd for 2 days; format: functional; details: 48 h; outline: as §4
Brain = experiment: AUC in Fischer 344 rat brain at 1 mg/kg, po; format: ADME, organism-based; set-up: dose 1 mg/kg, route oral; details: in vivo
[22] = biological target: Melanin-concentrating hormone receptor 1 (Rattus norvegicus, UniProt P97639); experiment: Displacement of [125I]MCH from rat MCHR1 expressed in CHO cells after 1 hr by scintillation counting; format: cell-based; outline: as §1
Sequence of Melanin-concentrating hormone receptor 1 (Rattus norvegicus, UniProt P97639) (P97639 whole entry): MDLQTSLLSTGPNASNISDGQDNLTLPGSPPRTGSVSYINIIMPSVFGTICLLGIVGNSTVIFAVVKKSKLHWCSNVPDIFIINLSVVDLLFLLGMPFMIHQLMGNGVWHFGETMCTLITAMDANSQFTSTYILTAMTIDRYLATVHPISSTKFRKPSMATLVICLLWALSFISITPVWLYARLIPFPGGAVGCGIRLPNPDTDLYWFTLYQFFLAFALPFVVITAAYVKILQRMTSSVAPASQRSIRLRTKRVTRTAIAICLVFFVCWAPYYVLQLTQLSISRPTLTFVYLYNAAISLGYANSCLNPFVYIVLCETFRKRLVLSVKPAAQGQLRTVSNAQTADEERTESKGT

[23] = Cmax in Fischer 344 rat brain at 1 mg/kg, po; format: ADME, organism-based; set-up: dose 1 mg/kg, route oral
[24] = Tmax in Fischer 344 rat at 1 mg/kg, po; format: ADME, organism-based; set-up: dose 1 mg/kg, route oral; details: in vivo
Rattus norvegicus [25] = experiment: Antiobesity activity in high-fat diet fed Fischer 344 rat DIO model assessed as inhibition of food intake at 10 mg/kg, po after 17 hrs; format: functional; details: Fischer 344, 17 h; outline: as §2

T1 sequence (Q99705 whole entry): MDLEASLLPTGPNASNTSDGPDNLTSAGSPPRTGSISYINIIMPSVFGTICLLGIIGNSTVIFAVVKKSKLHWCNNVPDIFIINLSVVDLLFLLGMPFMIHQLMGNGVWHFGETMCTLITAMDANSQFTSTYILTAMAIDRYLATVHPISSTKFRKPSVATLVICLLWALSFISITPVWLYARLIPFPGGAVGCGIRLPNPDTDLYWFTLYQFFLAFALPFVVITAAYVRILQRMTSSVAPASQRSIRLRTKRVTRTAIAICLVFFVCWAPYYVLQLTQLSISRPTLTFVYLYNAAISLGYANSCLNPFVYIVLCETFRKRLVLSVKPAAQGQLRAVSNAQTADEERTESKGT

O=C(Nc1ccc2cc(CN3CCCC3)cnc2c1)N1CCC(c2ccccc2)CC1
IC50 [1]: 100 nM

Cc1ccc(-c2ccc(C(=O)Nc3ccc4cc(CN5CCCC5)cnc4c3)cc2)cc1
IC50 [1]: 2.2 nM | IC50 [2]: 660 nM

O=C(Nc1ccc2cc(CN3CCCC3)cnc2c1)c1ccc(-c2ccc(F)cc2)cc1
IC50 [1]: 2.8 nM | IC50 [2]: 160 nM | solubility [3]: 1.5 µg/mL (≈ 3.53 µM) | IC50 [4]: 9.2 nM

Cc1ccc(-c2ccc(C(=O)Nc3ccc4cc(CN5CCCC5)cnc4c3C)cc2)cc1
IC50 [1]: 1 nM | IC50 [2]: 540 nM | IC50 [4]: 11 nM

Cc1cc2cc(CN3CCCC3)cnc2cc1NC(=O)c1ccc(-c2ccc(F)cc2)cc1
IC50 [1]: 1.3 nM | IC50 [2]: 7.4 nM | IC50 [4]: 10 nM

Cc1ccc(-c2ccc(C(=O)Nc3ccc4cc(CN5CCCC5)cnc4c3)cn2)cc1
IC50 [1]: 18 nM | IC50 [2]: 570 nM

O=C(Nc1cc2ncc(CN3CCCC3)cc2cc1F)c1ccc(-c2ccc(F)cc2)cc1
IC50 [1]: 1.4 nM | IC50 [2]: 280 nM | IC50 [4]: 8.4 nM

Cc1c(NC(=O)c2ccc(-c3ccc(Cl)cc3)cc2)ccc2cc(CN3CCCC3)cnc12
IC50 [1]: 0.36 nM | IC50 [2]: > 1000 nM | IC50 [4]: 7.6 nM

O=C(Nc1ccc2cc(CN3CCCC3)cnc2c1F)c1ccc(-c2ccc(F)cc2)cc1
IC50 [1]: 0.92 nM | IC50 [2]: 78 nM | IC50 [4]: 2.3 nM

O=C(Nc1ccc2c(c1)OCC(CN1CCCC1)=C2)c1ccc(-c2ccc(F)cc2)cc1
IC50 [1]: 0.91 nM | IC50 [2]: 3.1 nM | solubility [3]: 0.17 µg/mL (≈ 0.397 µM) | IC50 [4]: 10 nM

O=C(Nc1ccc2cc(CN3CCCC3)cnc2c1)c1ccc(-c2ccc(Cl)cc2)cc1
IC50 [1]: 0.74 nM | IC50 [2]: 630 nM | IC50 [4]: 8.5 nM

COc1c(NC(=O)c2ccc(-c3ccc(F)cc3)cc2)ccc2cc(CN3CCCC3)cnc12
IC50 [1]: 110 nM

Cc1c(NC(=O)c2ccc(-c3ccccc3)cc2)ccc2cc(CN3CCCC3)cnc12
IC50 [1]: 1.8 nM | IC50 [2]: 760 nM | IC50 [4]: 7 nM

O=C(Nc1ccc2cc(CN3CCCC3)cnc2c1)c1ccc(-c2ccccc2)cc1
IC50 [1]: 13 nM | IC50 [2]: 310 nM

Cc1ccc(C2CCN(C(=O)Nc3ccc4cc(CN5CCCC5)cnc4c3)CC2)cc1
IC50 [1]: 23 nM

O=C(Nc1ccc2cc(CN3CCCC3)cnc2c1)N1CCC(c2ccc(F)cc2)CC1
IC50 [1]: 35 nM

Cc1c(NC(=O)c2ccc(-c3ccc(F)cc3)cc2)ccc2cc(CN3CCCC3)cnc12
inhibition in vivo at 3 mg/kg (Rattus norvegicus [5]): 36.7% | Tmax [6]: 8 h | inhibition (Rattus norvegicus [7]): Dose-dependent effect | inhibition in vivo at 1 mg/kg (Rattus norvegicus [8]): 18.8% | Cmax [9]: 9 ng/mL | clearance [10]: 40 mL/min/kg | Vd [11]: 20 L/kg | IC50 [1]: 0.54 nM | inhibition in vivo at 3 mg/kg (Rattus norvegicus [12]): 28.9% | IC50 [2]: > 1000 nM | inhibition in vivo at 10 mg/kg (Mus musculus [13]): 5.7% | inhibition in vivo at 1 mg/kg (Rattus norvegicus [14]): 15.5% | inhibition in vivo at 3 mg/kg (Mus musculus [15]): 10.2% | half-life [16]: 7.7 h | bioavailability [17]: 39% | inhibition in vivo at 10 mg/kg (Mus musculus [18]): 13.2% | AUC [19]: 160 ng·h/mL | inhibition in vivo at 10 mg/kg (Rattus norvegicus [20]): 55.7% | inhibition in vivo at 3 mg/kg (Mus musculus [21]): 4.1% | AUC (Brain): 9343 ng·h/g | IC50 [4]: 2.8 nM | IC50 [22]: 1.7 nM | Cmax [23]: 610 ng/g | Tmax [24]: 4 h | inhibition in vivo at 10 mg/kg (Rattus norvegicus [25]): 45.8%

O=C(Nc1cc2ncc(CN3CCCC3)cc2cc1Cl)c1ccc(-c2ccc(F)cc2)cc1
IC50 [1]: 1.4 nM | IC50 [2]: 240 nM | IC50 [4]: 12 nM

O=C(Nc1ccc2cc(CN3CCCC3)cnc2c1)c1ccc(-c2ccc(F)cc2)nc1
IC50 [1]: 25 nM | IC50 [2]: 830 nM

CCc1c(NC(=O)c2ccc(-c3ccc(F)cc3)cc2)ccc2cc(CN3CCCC3)cnc12
IC50 [1]: 100 nM | IC50 [2]: > 1000 nM

CC(C)CC(N(C)C)C1(c2ccc(Cl)cc2)CCC1 (stereo unspecified) [SIBUTRAMINE]
inhibition in vivo at 1 mg/kg (Rattus norvegicus [8]): 34.6% | inhibition in vivo at 1 mg/kg (Rattus norvegicus [14]): 25.8%

O=C(Nc1ccc2cc(CN3CCCC3)cnc2c1)N1CCC(c2ccc(Cl)cc2)CC1
IC50 [1]: 6.6 nM | IC50 [2]: 55 nM

COc1ccc(-c2ccc(C(=O)Nc3ccc4cc(CN5CCCC5)cnc4c3C)cc2)cc1
IC50 [1]: 0.53 nM | IC50 [2]: > 1000 nM | IC50 [4]: 4.3 nM

O=C(Nc1ccc2cc(CN3CCCC3)cnc2c1)c1ccc(-c2ccc(Cl)cc2)nc1
IC50 [1]: 4.1 nM | IC50 [2]: 930 nM | IC50 [4]: 14 nM

O=C(Nc1ccc2cc(CN3CCCC3)ccc2c1)c1ccc(-c2ccc(F)cc2)cc1
IC50 [1]: 0.76 nM | IC50 [2]: 120 nM | solubility [3]: 0.11 µg/mL (≈ 0.259 µM) | IC50 [4]: 9 nM

O=C(Nc1ccc2cc(CN3CCCC3)cnc2c1)c1ccc(-c2ccccc2)nc1
IC50 [1]: 73 nM

COc1ccc(C2CCN(C(=O)Nc3ccc4cc(CN5CCCC5)cnc4c3)CC2)cc1
IC50 [1]: 48 nM

COc1ccc(-c2ccc(C(=O)Nc3ccc4cc(CN5CCCC5)cnc4c3)cc2)cc1
IC50 [1]: 3.7 nM | IC50 [2]: > 1000 nM

O=C(Nc1ccc2c(c1)CCC(CN1CCCC1)=C2)c1ccc(-c2ccc(F)cc2)cc1
IC50 [2]: 0.53 nM | solubility [3]: < 0.03 µg/mL | IC50 [4]: 17 nM

COc1ccc(-c2ccc(C(=O)Nc3ccc4cc(CN5CCCC5)cnc4c3)cn2)cc1
IC50 [1]: 26 nM

O=C(Nc1ccc2nc(CN3CCCC3)ccc2c1)c1ccc(-c2ccc(F)cc2)cc1
IC50 [1]: 2.7 nM | IC50 [2]: 36 nM | IC50 [4]: 40 nM
